These results are taken from PMC3100537 (Biochemistry, 2011).

“And” between values parts separate entries of the source, which are not always exact repeats. Equal entries are not always repeated. Where only a bound is given, the exact number is not on record here.

The nature of data set [1]: Non-denaturing gradient gel electrophoresis. Conditions: Native-PAGE 4–20% Tris-glycine gel; stock solutions 1 mg/ml PBS, pH 7.4; 3 μg per well. It counts as physicochemical.
Data set [2] in a line: Circular dichroism spectroscopy, secondary structure. Type of data set: physicochemical. In short, it runs like this:
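Lipid-free peptide in 10 mM sodium phosphate, pH 7.4, at 25°C; 2 mg/ml stock diluted in the same buffer to 6–310 μM (18–1000 μg/ml). Four scans at 20 nm/min averaged per concentration. α-Helicity derived from molar ellipticity at 222 nm; [θ]222/[θ]208 ratio plotted against concentration. For TFE, 0.2 mg/ml peptide held ±50% TFE for 30 min at 25°C before scanning (n=3).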
Background: CD spectra are sensitive to the conformation of chiral molecules.

Data set [3] is described as follows: physchem. Conditions: pH 7.4, aqueous buffer.
Data set [4] is described as follows: Gel-filtration chromatography. Type of data set: physicochemical. In short, it runs like this:
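Size-exclusion FPLC on Superdex 75 or Superdex Peptide columns equilibrated in PBS (10 mM phosphate, 150 mM NaCl, pH 7.4), run at 0.5 ml/min at room temperature. 0.2 ml of peptide stock (0.125 to 140 mg/ml; concentration set by A280) injected, with elution read at 280 or 215 nm. Columns calibrated with molecular weight standards. Stocks also run after 2 years' sterile storage at 4°C or 24 h at 37°C.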

Data set [5] can be described thus: Small angle X-ray scattering. Type of data set: physicochemical. An outline of the steps:
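Concentration-scaled intensity at q = 0 converted to mass by calibration against lysozyme, xylanase and BSA. Ab initio shape from ten averaged modelling runs. Two independent peptide preparations measured.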

The nature of data set [6]: DMS cross-linking / SDS-PAGE of self-associated forms. It counts as physicochemical. Conditions: 20-fold molar excess DMS, 3 h, 25 °C; SDS-PAGE 10–20% Tricine gel. In short, it runs like this:
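Peptide at various concentrations reacted with 20-fold molar excess dimethylsuberimidate for 3 h at 25°C, then quenched with 50 mM Tris-HCl. Mixed with SDS loading buffer, boiled 1 min, and run on 10–20% Tris-Tricine SDS-PAGE. Protein stain visualized cross-linked species, sized against 1.7–40 kDa markers.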

Data set [7] deals with J774 mouse macrophages. To be noted: lipid-free peptide; cited from earlier work.

For “Ac-DWFKAFYDKVAEKFKEAF-NH2 [peptide 4F, reference compound]”, the “migration form on non-denaturing gel (aggregation)” value in data set [1] is listed as “aggregated as high molecular weight (HMW) species”. Further, in data set [2] (0.2 mg/ml, 50% TFE), the “α-helical content, presence of 50% TFE” value came to 49%. Besides, the “α-helical content, absence of TFE” value in data set [2] (0.2 mg/ml, no TFE) is given as 28%. The solubility (usually the dissolved amount per volume that the medium holds) in data set [3] is roughly 1000 µg/mL.

In the case of “Ac-EVRSKLEEWFAAFREFAEEFLARLKS-NH2 [ATI-5261]”, in data set [1], the “migration form on non-denaturing gel (aggregation)” value is reported as “low molecular weight (LMW) band”. Moreover, the “gel-filtration profile after prolonged storage” value in data set [4] (2 years in PBS at 4 °C under sterile conditions, data not shown) was “not altered”. For the same substance, the “concentration at which monomeric ATI-5261 predominated” value in data set [4] (FPLC (Superdex 75 and Peptide columns) and SDS-PAGE/DMS cross-linking) was no more than 25000 ng/mL. For the same substance, the “concentration at which peptide monomers were predominant” value in data set [4] (FPLC, allowing for ~10-fold dilution on the columns, PBS pH 7.4) was less than 25000 ng/mL. Moreover, the “MW of the peptide assembly by FPLC” value in data set [4] (Superdex Peptide 10/300 GL column, 1 mg peptide/ml, PBS, A215, calibrated with (Gly)6, aprotinin, ribonuclease A) is 12.8 kDa. In data set [4] (incubation at 37 °C for 24 h, data not shown), the “gel-filtration profile after incubation at 37 °C” value is recorded as “not altered”. Also, the “SAXS MW relative to monomeric weight of the peptide (3230 Da)” value in data set [5] (2–8 mg/ml PBS pH 7.4) is ~4 times and 4.1 times. Further, the “aggregation detected from X-ray intensity profiles” value in data set [5] (peptide at 2–8 mg/ml PBS) is listed as “Little or no aggregation”. In data set [6], the “concentration range of dissociation of the tetrameric assembly to monomers” value lay within 0.5 to 0.025 mg/ml. For the same substance, the “α-helical content, extensively diluted sample” value in data set [2] (6 μM, i.e. 18 μg/ml, 10 mM phosphate buffer pH 7.4, 25 °C) is 82.6%. Also, in data set [2] (0.2 mg/ml, 10 mM phosphate pH 7.4, 30 min TFE at 25 °C, n=3), the “α-helical content with 50% TFE compared to controls with no TFE” value is given as “remained unchanged”. In data set [2] (50% TFE), the 222/208 ellipticity ratio was less than 1. Further, the α-helical content in data set [2] (lipid-free peptide, 10 mM phosphate buffer pH 7.4, 25 °C, 0.2 mg/ml (62 μM), from molar ellipticity at 222 nm, mean ± SD, n=4) worked out at 74.1±6.8%. Moreover, the “concentration of saturation in cholesterol efflux” value in data set [7] is 3 µg/mL.
